Sampled rows, rich in hits. Any-hit rate of the full collection: about 2.8%.
DENV2 CPE rescue – DENV2-induced cell death inhibition. DENV2-infected cells, cytopathic effect rescue, plate reader. 350,000 tested, 1.7% active. CPE inhibition, % at 9.99 µM; in the data active means CPE inhibition above about 20%, passing the limit was not always enough; tested in BHK-21 cells;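 further: 0% = median of neutral control wells and 100% = median of positive control wells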
E-sel inducer – induces E-selectin expression in human endothelial cells | P16581 | HUVEC E-selectin immunofluorescence imaging; normalized: neutral wells 0, TNF-alpha wells 100 | activation, % at 7.58 µM | 260,000 tested, 0.37% active | AID 686992;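 active means mean E-selectin-positive cell signal at least 10% of the positive control, reached in at least 60% of replicates, without over 20% cell loss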
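Read-out: % PE-positive cells | Test system: HUVEC | Doses: One compound dose added by pin transfer | Buffer or medium: EGM-2 over gelatin coat | Signal: Immunofluorescence imaging | Benchmarks: TNF-alpha, DMSO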
SIRT5 block – blocks human SIRT5 desuccinylation of peptide; Q9NXA8; Purified SirT5, succinyl-peptide AMC, trypsin-coupled fluorescence; AID 652115; inhibition, % at 15 µM; 330,000 tested, 1.1% active; in the data active means inhibition above about 15%
Target sequence (Q9NXA8 whole entry, looked up): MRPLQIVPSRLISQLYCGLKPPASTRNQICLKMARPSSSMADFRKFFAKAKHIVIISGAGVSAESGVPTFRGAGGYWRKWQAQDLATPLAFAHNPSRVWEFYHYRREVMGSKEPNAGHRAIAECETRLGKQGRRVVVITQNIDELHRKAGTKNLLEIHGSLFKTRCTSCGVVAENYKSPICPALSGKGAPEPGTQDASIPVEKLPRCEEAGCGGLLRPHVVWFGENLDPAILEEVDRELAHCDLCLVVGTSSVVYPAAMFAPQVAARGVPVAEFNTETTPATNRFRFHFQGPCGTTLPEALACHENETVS
* hit, by the source's call.

Screening C[C@@H]1CCCCO[C@@H](CN(C)C(=O)CCCN(C)C)[C@H](C)CN([C@H](C)CO)C(=O)c2cc(NC(=O)C3CCCCC3)ccc2O1 returned DENV2 CPE rescue 0.4, E-sel inducer 0.0 and SIRT5 block -0.7.
C[C@H](O)C#Cc1cnc2c(c1)C(=O)N([C@H](C)CO)C[C@H](C)[C@H](CN(C)C(=O)Cc1ccccn1)O2 was read as DENV2 CPE rescue 2.5, E-sel inducer 0.3 and SIRT5 block -1.3.
For CO[C@H]1CN(C)C(=O)c2cc(NC(=O)C3CC3)ccc2OC[C@@H](C)N(C(=O)c2ccccc2F)C[C@H]1C the results were DENV2 CPE rescue 9.7, E-sel inducer -0.2 and SIRT5 block -4.2.
`CN1c2ccc(-c3ccccc3)cc2[C@@H]2[C@@H](CCN2C(=O)Cc2ccccn2)[C@@H]1CO` gave DENV2 CPE rescue 22.3*, E-sel inducer -0.5 and SIRT5 block -0.3.
CSCCC(NC(=O)COc1ccccc1)C(=O)OCCOc1ccc(C)cc1 (centres undefined) was read as DENV2 CPE rescue 26.7*, E-sel inducer -0.5 and SIRT5 block 1.2.
Screening Cc1noc(C)c1S(=O)(=O)Nc1ccc2c(c1)C(=O)N([C@H](C)CO)C[C@H](C)[C@H](CN(C)Cc1ccc(C(=O)O)cc1)OCCCC[C@@H](C)O2 returned DENV2 CPE rescue 50.4*, E-sel inducer 0.0 and SIRT5 block 0.2.
Screening O=c1oc2ccccc2c(Nc2ccccc2O)c1[N+](=O)[O-] returned DENV2 CPE rescue 1.3 and SIRT5 block 16.9*.
`CC(OC(=O)c1ccccc1O)C(=O)Nc1ccc(Cl)cn1` (centres undefined) gave DENV2 CPE rescue -6.9, E-sel inducer 0.2 and SIRT5 block -1.8.
For COc1cccc(N2CC(C(=O)Nc3ccc(F)cc3)CC2=O)c1 (centres undefined) the results were DENV2 CPE rescue 27.0*, E-sel inducer 0.0 and SIRT5 block 0.4.
Cc1cccc(S(=O)(=O)N2CCCCN3[C@H](CO)[C@H](c4ccc(-c5ccncc5)cc4)[C@@H]3C2)c1 was read as DENV2 CPE rescue 32.5*, E-sel inducer -0.8 and SIRT5 block 11.6.
COc1ccc(C(=O)COC(=O)CCCN=C2NS(=O)(=O)c3ccccc32)c(OC)c1 was read as DENV2 CPE rescue 35.8*, E-sel inducer -2.1 and SIRT5 block 1.4.
For C/C=C/c1ccc2c(c1)O[C@H](CN(C)C(=O)CC)[C@H](C)CN([C@H](C)CO)S2(=O)=O the results were DENV2 CPE rescue -1.6, E-sel inducer 0.0 and SIRT5 block -4.1.
For C/C=C/c1ccc2c(c1)O[C@H](CN(C)C(C)=O)[C@H](C)CN([C@@H](C)CO)S2(=O)=O the results were DENV2 CPE rescue 45.5*, E-sel inducer 0.3 and SIRT5 block 10.9.
CCOC(=O)CNC(=O)N1CCc2ccc(NC(=O)c3ccccc3OC)cc2C1 was read as DENV2 CPE rescue -1.1, E-sel inducer 0.3 and SIRT5 block 0.1.
Screening CCC(=O)N1C[C@@H](C)[C@@H](OC)CN(C)C(=O)c2ccc(NC(=O)NC(C)C)cc2OC[C@@H]1C returned DENV2 CPE rescue 0.0, E-sel inducer 0.0 and SIRT5 block 1.9.
COc1ccc(CN(C)C[C@@H]2Oc3c(NC(=O)Nc4ccccc4)cccc3C(=O)N([C@@H](C)CO)C[C@@H]2C)cc1 was read as DENV2 CPE rescue 8.8, E-sel inducer 0.1 and SIRT5 block 2.6.
Screening CO[C@H]1CN(C)C(=O)c2cc(NS(C)(=O)=O)ccc2OC[C@@H](C)N(C(=O)c2ccc3c(c2)OCO3)C[C@H]1C returned DENV2 CPE rescue 27.5* and E-sel inducer -0.1.
For COc1cc2c(cc1OC)C(C)N(C(=O)c1ccc(C)o1)CC2 (centres undefined) the results were DENV2 CPE rescue 13.0, E-sel inducer 0.1 and SIRT5 block 22.2*.
Screening CN(C)C(=O)C[C@@H]1C=C[C@@H](NC(=O)NC2CCCC2)[C@@H](CO)O1 returned DENV2 CPE rescue inconclusive, E-sel inducer 0.1 and SIRT5 block -1.6.
For O=C(C[C@H]1CC[C@@H]2[C@H](COC[C@@H](O)CN2Cc2cc(F)cc(F)c2)O1)NC1CCCC1 the results were DENV2 CPE rescue 1.2, E-sel inducer -0.1 and SIRT5 block 8.6.
CO[C@H]1CN(C)C(=O)c2ccc(NS(=O)(=O)c3ccccc3)cc2OC[C@@H](C)N(Cc2nccs2)C[C@H]1C was read as DENV2 CPE rescue 2.7, E-sel inducer 0.0 and SIRT5 block -1.8.
`C[C@@H]1CN([C@@H](C)CO)C(=O)c2cccc(NS(=O)(=O)c3ccc(F)cc3)c2O[C@@H]1CN(C)C(=O)Nc1ccccc1` gave DENV2 CPE rescue 16.0, E-sel inducer -0.1 and SIRT5 block -0.9.
CCOC(=O)Cc1csc(NC(=O)Cc2ccccc2[N+](=O)[O-])n1 was read as DENV2 CPE rescue -11.5 and SIRT5 block -4.4.
CNC(=O)C[C@H]1CC[C@@H]2[C@H](COc3ccc(NC(=O)Nc4c(C)noc4C)cc3C(=O)N2C)O1 was read as DENV2 CPE rescue 4.8 and E-sel inducer 0.0.
For CNC[C@H]1OCCCC[C@@H](C)Oc2ccc(NC(=O)Nc3ccc(F)cc3)cc2C(=O)N([C@@H](C)CO)C[C@H]1C the results were DENV2 CPE rescue -0.2, E-sel inducer 0.0 and SIRT5 block 13.2.
`Cc1cc(C)c(S(=O)(=O)/N=C2\C=C(Nc3ccc(C(=O)O)cc3)C(=O)c3ccccc32)c(C)c1` gave DENV2 CPE rescue -2.5, E-sel inducer 0.2 and SIRT5 block -2.6.
Screening COc1ccc(NC(=O)N(C)C[C@H]2Oc3ccc(NC(=O)Cc4cn(C)c5ccccc45)cc3C(=O)N([C@@H](C)CO)C[C@@H]2C)cc1 returned E-sel inducer -0.7 and SIRT5 block 4.8.
For C[C@@H]1CN([C@H](C)CO)C(=O)c2cc(NC(=O)Nc3ccccc3)ccc2O[C@@H](C)CCCCO[C@H]1CN(C)C(=O)NC1CCCCC1 the results were E-sel inducer 0.7.
`COc1ccc(S(=O)(=O)Nc2ccc3c(c2)C(=O)N([C@@H](C)CO)C[C@H](C)[C@@H](CN(C)C(=O)Nc2ccc4c(c2)OCO4)OCCCC[C@H](C)O3)cc1` gave DENV2 CPE rescue -5.4, E-sel inducer 0.0 and SIRT5 block -2.1.
`Cc1ccc(NC(=O)CNCC(c2ccccc2)N(C)C)cc1F` (centres undefined) gave DENV2 CPE rescue 1.6 and SIRT5 block -4.0.
C[C@H]1CN([C@@H](C)CO)C(=O)Cc2cc(NS(=O)(=O)c3cn(C)cn3)ccc2O[C@@H]1CN(C)Cc1ccc(C(=O)Nc2ccccc2N)cc1 was read as DENV2 CPE rescue 21.3* and E-sel inducer -0.1.
`O=[N+]([O-])c1cccc(/C=N/Nc2ccccn2)c1` gave DENV2 CPE rescue -3.6, E-sel inducer -0.8 and SIRT5 block -8.1.
For Cc1noc(C)c1NC(=O)N(C)C[C@H]1Oc2ccc(NC(=O)c3ccncc3)cc2C(=O)N([C@H](C)CO)C[C@H]1C the results were DENV2 CPE rescue 11.5, E-sel inducer 347.6* and SIRT5 block -1.0.
For CN1c2ccc(-c3ccccc3)cc2[C@H]2[C@H](CCN2C(=O)c2ccccc2)[C@H]1CO the results were DENV2 CPE rescue -27.8 and E-sel inducer 0.4.
Screening C[C@@H]1CCCCO[C@@H](CN(C)S(=O)(=O)c2cn(C)cn2)[C@@H](C)CN([C@@H](C)CO)C(=O)c2cc(NS(=O)(=O)c3cccs3)ccc2O1 returned DENV2 CPE rescue 3.8, E-sel inducer 0.1 and SIRT5 block -0.9.
